From ChEMBL document CHEMBL2016484, “In vitro growth inhibition of human cancer cells by novel honokiol analogs” (Bioorg Med Chem, 2012)
The source made the active and inactive calls. The calls are words filed in the database; no cut-off is given here.

Columns and labels:
UACC-903 [1] = experiment: Cytotoxicity against human UACC-903 cells after 24 hrs by MTS assay; format: functional, cell-based; settings: for IC50: UACC-903, 24 h
UACC-903 [2] = experiment: Cytotoxicity against human UACC-903 cells after 72 hrs by MTS assay; format: functional, cell-based; settings: for IC50: UACC-903, 72 h
A549 [3] = experiment: Cytotoxicity against human A549 cells after 24 hrs by MTS assay; format: functional, cell-based; settings: for IC50: A549, 24 h
A549 [4] = experiment: Cytotoxicity against human A549 cells after 72 hrs by MTS assay; format: functional, cell-based; settings: for IC50: A549, 72 h
HT-29 [5] = experiment: Cytotoxicity against human HT-29 cells after 24 hrs by MTS assay; format: functional, cell-based; settings: for IC50: HT-29, 24 h
HT-29 [6] = experiment: Cytotoxicity against human HT-29 cells after 72 hrs by MTS assay; format: functional, cell-based; settings: for IC50: HT-29, 72 h
UACC-903 [7] = experiment: Cytotoxicity against human UACC-903 cells by MTS assay; format: functional, cell-based; settings: TDE = time-dependent effect
A549 [8] = experiment: Cytotoxicity against human A549 cells by MTS assay; format: functional, cell-based; settings: TDE = time-dependent effect
HT-29 [9] = experiment: Cytotoxicity against human HT-29 cells by MTS assay; format: functional, cell-based; settings: TDE = time-dependent effect
A549 [10] = experiment: Cell cycle arrest in synchronized human A549 cells assessed as accumulation at G1/G0 phase at 0.5 uM after 48 hrs by propidium iodide staining-based flow cytometric analysis (reference value: 40.6 +/- 4.6%); format: functional
A549 [11] = experiment: Cell cycle arrest in synchronized human A549 cells assessed as accumulation at G1/G0 phase at 2.5 uM after 48 hrs by propidium iodide staining-based flow cytometric analysis (reference value: 40.6 +/- 4.6%); format: functional
A549 [12] = experiment: Cell cycle arrest in synchronized human A549 cells assessed as accumulation at G1/G0 phase at 10 uM after 48 hrs by propidium iodide staining-based flow cytometric analysis (reference value: 40.6 +/- 4.6%); format: functional
A549 [13] = experiment: Cell cycle arrest in synchronized human A549 cells assessed as accumulation at S phase at 0.5 uM after 48 hrs by propidium iodide staining-based flow cytometric analysis (reference value: 41.2 +/- 3.1%); format: functional
A549 [14] = experiment: Cell cycle arrest in synchronized human A549 cells assessed as accumulation at S phase at 2.5 uM after 48 hrs by propidium iodide staining-based flow cytometric analysis (reference value: 41.2 +/- 3.1%); format: functional
A549 [15] = experiment: Cell cycle arrest in synchronized human A549 cells assessed as accumulation at S phase at 10 uM after 48 hrs by propidium iodide staining-based flow cytometric analysis (reference value: 41.2 +/- 3.1%); format: functional
A549 [16] = experiment: Cell cycle arrest in synchronized human A549 cells assessed as accumulation at G2/M phase at 0.5 uM after 48 hrs by propidium iodide staining-based flow cytometric analysis (reference value: 18.2 +/- 2.1%); format: functional
A549 [17] = experiment: Cell cycle arrest in synchronized human A549 cells assessed as accumulation at G2/M phase at 2.5 uM after 48 hrs by propidium iodide staining-based flow cytometric analysis (reference value: 18.2 +/- 2.1%); format: functional
A549 [18] = experiment: Cell cycle arrest in synchronized human A549 cells assessed as accumulation at G2/M phase at 10 uM after 48 hrs by propidium iodide staining-based flow cytometric analysis (reference value: 18.2 +/- 2.1%); format: functional
A549 [19] = experiment: Decrease in Cdk1 protein level in synchronized human A549 cells after 18 hrs by Western blot analysis; format: functional, cell-based
Method in brief: (§1)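 A549 cells synchronized with nocodazole (0.5 μg/ml, 15 h), then treated with compound (0, 0.5, 1.0, 2.0, 5.0 μM; final DMSO 0.2%) for 18 h at 37 °C. RIPA lysates with protease inhibitors, 40 μg protein on 12% SDS-PAGE, probed with rabbit polyclonal anti-human CDK1 or cyclin B1, ECL detection, densitometry; three experiments on different passages.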

A549 [20] = experiment: Decrease in cyclin B1 protein level in synchronized human A549 cells after 18 hrs by Western blot analysis; format: functional, cell-based; method in brief: as §1
A549 [21] = experiment: Cell cycle arrest in synchronized human A549 cells assessed as accumulation at S phase after 48 hrs by propidium iodide staining-based flow cytometric analysis; format: functional
A549 [22] = experiment: Cell cycle arrest in synchronized human A549 cells assessed as accumulation at G2/M phase after 48 hrs by propidium iodide staining-based flow cytometric analysis; format: functional
A549 [23] = experiment: Decrease in Cdk1 protein level in synchronized human A549 cells at 2 uM after 18 hrs by Western blot analysis; format: functional, cell-based; method in brief: as §1
A549 [24] = experiment: Decrease in cyclin B1 protein level in synchronized human A549 cells at 2 uM after 18 hrs by Western blot analysis; format: functional, cell-based; method in brief: as §1
A549 [25] = experiment: Decrease in Cdk1 protein level in synchronized human A549 cells at 5 uM after 18 hrs by Western blot analysis; format: functional, cell-based; method in brief: as §1
A549 [26] = experiment: Decrease in cyclin B1 protein level in synchronized human A549 cells at 5 uM after 18 hrs by Western blot analysis; format: functional, cell-based; method in brief: as §1

Structure (SMILES)	growth inhibition (GI) (UACC-903 [1])	IC50 (UACC-903 [1]) [µM]	growth inhibition (GI) (UACC-903 [2])	IC50 (UACC-903 [2]) [µM]	growth inhibition (GI) (A549 [3])	IC50 (A549 [3]) [µM]	growth inhibition (GI) (A549 [4])	IC50 (A549 [4]) [µM]	growth inhibition (GI) (HT-29 [5])	IC50 (HT-29 [5]) [µM]	growth inhibition (GI) (HT-29 [6])	IC50 (HT-29 [6]) [µM]	growth inhibition (GI) (UACC-903 [7])	growth inhibition (GI) (A549 [8])	growth inhibition (GI) (HT-29 [9])	Activity (A549 [10]) [%]	Activity (A549 [11]) [%]	Activity (A549 [12]) [%]	Activity (A549 [13]) [%]	Activity (A549 [14]) [%]	also measured
C=CCc1cc(-c2cccc(CC=C)c2O)ccc1OC	Dose-dependent effect	29	Dose-dependent effect	24.7	Dose-dependent effect	11.3	Dose-dependent effect	6.28	Dose-dependent effect	16.2	Dose-dependent effect	11.5	tde	tde	tde	–	–	–	–	–	–
C=CCc1ccc(O)c(-c2ccc(O)c(CC=C)c2)c1 [HONOKIOL]	Dose-dependent effect	7.45	Dose-dependent effect	5.1	Dose-dependent effect	12.5	Dose-dependent effect	7.75	Dose-dependent effect	23.9	Dose-dependent effect	13.2	tde	tde	tde	50.5	61.1	72.9	37.9	28.1	Activity (A549 [15]): 21.7%; Activity (A549 [16]): 11.6%; Activity (A549 [17]): 10.8%; Activity (A549 [18]): 5.4%; Activity (A549 [19]): Dose-dependent effect; Activity (A549 [20]): Dose-dependent effect
C=CCc1cc(-c2ccc(OC)c(CC=C)c2)ccc1O	Dose-dependent effect	3.05	Dose-dependent effect	1.39	Dose-dependent effect	2.47	Dose-dependent effect	1.99	Dose-dependent effect	3.19	Dose-dependent effect	2	tde	tde	tde	69.8	75.7	82.8	23	20.2	Activity (A549 [15]): 14.3%; Activity (A549 [16]): 7.2%; Activity (A549 [17]): 4.2%; Activity (A549 [18]): 2.8%; Activity (A549 [21]): Dose-dependent effect; Activity (A549 [22]): Dose-dependent effect; Activity (A549 [19]): Dose-dependent effect; Activity (A549 [20]): Dose-dependent effect; Activity (A549 [23]): Active; Activity (A549 [24]): Active; Activity (A549 [25]): Active; Activity (A549 [26]): Active
C=CCc1cc(-c2ccc(OC)c(CC=C)c2)c(O)c(-c2ccc(OC)c(CC=C)c2)c1	Dose-dependent effect	3.94	Dose-dependent effect	2.93	Dose-dependent effect	1.74	Dose-dependent effect	1.25	Dose-dependent effect	16.9	Dose-dependent effect	11.4	tde	tde	tde	–	–	–	–	–	–
C=CCc1cc(Br)c(O)c(-c2ccc(OC)c(CC=C)c2)c1	Dose-dependent effect	2.98	Dose-dependent effect	1.29	Dose-dependent effect	1.73	Dose-dependent effect	1.04	Dose-dependent effect	3.99	Dose-dependent effect	1.87	tde	tde	tde	55.8	63.1	76.4	32.8	30.6	Activity (A549 [15]): 20.7%; Activity (A549 [16]): 11.4%; Activity (A549 [17]): 6.3%; Activity (A549 [18]): 3%; Activity (A549 [21]): Dose-dependent effect; Activity (A549 [22]): Dose-dependent effect; Activity (A549 [19]): Dose-dependent effect; Activity (A549 [20]): Dose-dependent effect; Activity (A549 [23]): Active; Activity (A549 [24]): Active; Activity (A549 [25]): Active; Activity (A549 [26]): Active
C=CCc1ccc(O)c(-c2ccc(OC)c(CC=C)c2)c1 [METHYLHONOKIOL]	Dose-dependent effect	37.7	Dose-dependent effect	24.1	Dose-dependent effect	1.56	Dose-dependent effect	1.24	Dose-dependent effect	22.4	Dose-dependent effect	14.1	tde	tde	tde	–	–	–	–	–	–
C=CCc1ccc(O)c(-c2cccc(CC=C)c2O)c1	Dose-dependent effect	22.3	Dose-dependent effect	17.4	Dose-dependent effect	2.04	Dose-dependent effect	1.08	Dose-dependent effect	17.4	Dose-dependent effect	12.4	tde	tde	tde	–	–	–	–	–	–
